Assay results taken from ChEMBL document CHEMBL1687805, “Colistin resistance in Acinetobacter baumannii is mediated by complete loss of lipopolysaccharide production” (2010).
Converted amounts (≈) assume the structure as drawn.

How the values were obtained:
Type in all cases: functional
Acinetobacter baumannii [1] = test: Antibacterial activity against colistin-resistant Acinetobacter baumannii ATCC 19606R exhibiting complete loss of lipopolysaccharide production by broth microdilution method
Method in brief: (§1)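 Broth microdilution MIC in cation-adjusted Mueller-Hinton broth following the CLSI protocol, read in μg/ml. Strains were kept on Mueller-Hinton agar and cultured at 37°C. 19606R was selected directly on 10 μg/ml colistin and maintained with it. The pWH1266 or pAL840 transformants of 19606R were introduced by electroporation and selected on 100 μg/ml ampicillin.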

Acinetobacter baumannii [2] = test: Antibacterial activity against colistin-resistant Acinetobacter baumannii ATCC 19606R harboring empty plasmid pWH1266 by broth microdilution method; method in brief: as §1
Acinetobacter baumannii [3] = test: Antibacterial activity against colistin-resistant Acinetobacter baumannii ATCC 19606R harboring pAL840 plasmid encoding intact lpxA gene by broth microdilution method; method in brief: as §1
Acinetobacter baumannii [4] = test: Antibacterial activity against Acinetobacter baumannii ATCC 19606 by broth microdilution method; method in brief: as §1

Row | Molecule | MIC (Acinetobacter baumannii [1]) [mg/L] | MIC (Acinetobacter baumannii [2]) [mg/L] | MIC (Acinetobacter baumannii [3]) [mg/L] | MIC (Acinetobacter baumannii [4]) [mg/L]
1 | CO/N=C(\C(=O)N[C@@H]1C(=O)N2C(C(=O)[O-])=C(C[N+]3(C)CCCC3)CS[C@H]12)c1csc(N)n1 | 0.125 (≈ 0.26 µM) | 0.125 (≈ 0.26 µM) | 16 (≈ 33.3 µM) | 16 (≈ 33.3 µM)
2 | CC[C@H]1OC(=O)[C@H](C)[C@@H](O[C@H]2C[C@@](C)(OC)[C@@H](O)[C@H](C)O2)[C@H](C)[C@@H](O[C@@H]2O[C@H](C)C[C@H](N(C)C)[C@H]2O)[C@](C)(O)C[C@@H](C)CN(C)[C@H](C)[C@@H](O)[C@]1(C)O [AZITHROMYCIN] | 2 (≈ 2.67 µM) | 2 (≈ 2.67 µM) | 64 (≈ 85.4 µM) | 64 (≈ 85.4 µM)
3 | POLYMYXIN B | > 128 | > 128 | 0.5 | 0.5
